Results published in ChEMBL document CHEMBL5058577, “EUbOPEN Chemogenomics Library 2 (Multiplex)” (2022).

Test system: HEK-293T
Experiment: Multiplex assay against HEK293T
Type: toxicity, cell-based
Conditions: human
Method in brief: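 With compound added, live cells were imaged on a CQ1 microscope at 37°C and 5% CO2; staining with Hoechst33342, BioTracker Green Microtubule Cytoskeleton Dye, MitoTracker Red and Annexin V Alexa Fluor 680 had been done at seeding. The CellPathfinder machine-learning gating scheme split cells into Hoechst high-intensity objects or normal cells, normal cells into healthy, pyknosed or fragmented nuclei, and pyknosed cells into mitotic or apoptotic. The tubulin, mitochondrial-mass and membrane-permeability phenotypes are per cents of healthy-nucleus cells.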

[1] = 12 h, 1 µM, compound concentration 1 uM, replicate 1
[2] = 12 h, 1 µM, compound concentration 1 uM, replicate 2
[3] = 12 h, 10 µM, compound concentration 10 uM, replicate 1
[4] = 12 h, 10 µM, compound concentration 10 uM, replicate 2
[5] = 24 h, 1 µM, compound concentration 1 uM, replicate 1
[6] = 24 h, 1 µM, compound concentration 1 uM, replicate 2
[7] = 24 h, 10 µM, compound concentration 10 uM, replicate 1
[8] = 24 h, 10 µM, compound concentration 10 uM, replicate 2
[9] = 48 h, 1 µM, compound concentration 1 uM, replicate 1
[10] = 48 h, 1 µM, compound concentration 1 uM, replicate 2
[11] = 48 h, 10 µM, compound concentration 10 uM, replicate 1
[12] = 48 h, 10 µM, compound concentration 10 uM, replicate 2

## Cc1c(CC(=O)O)c2cccnc2n1Cc1ccc(S(C)(=O)=O)cc1C(F)(F)F [FEVIPIPRANT]
[1]
  Population Apoptotic (%): 27%
  Population Fragmented Nuclei (%): 6%
  Population Healthy Nuclei (%): 83%
  Population Hoechst High Intensity Objects (%): 5%
  Population Membrane Permeable-Phenotype (%): 0%
  Population Mitochondria Different-Phenotype (%): 32%
  Population Mitotic Cells (%): 72%
  Population Normal (%): 94%
  Population Pyknosed Nuclei (%): 9%
  Population Tubulin-Different-Phenotype (%): 22%
  Total Cell Count: 471
[2]
  Population Apoptotic (%): 41%
  Population Fragmented Nuclei (%): 7%
  Population Healthy Nuclei (%): 79%
  Population Hoechst High Intensity Objects (%): 7%
  Population Mitochondria Different-Phenotype (%): 52%
  Population Mitotic Cells (%): 58%
  Population Normal (%): 92%
  Population Pyknosed Nuclei (%): 12%
  Population Tubulin-Different-Phenotype (%): 16%
  Total Cell Count: 370
[3]
  Population Apoptotic (%): 33%
  Population Fragmented Nuclei (%): 5%
  Population Healthy Nuclei (%): 80%
  Population Hoechst High Intensity Objects (%): 6%
  Population Membrane Permeable-Phenotype (%): 0%
  Population Mitochondria Different-Phenotype (%): 46%
  Population Mitotic Cells (%): 66%
  Population Normal (%): 93%
  Population Pyknosed Nuclei (%): 13%
  Population Tubulin-Different-Phenotype (%): 29%
  Total Cell Count: 417
[4]
  Population Apoptotic (%): 52%
  Population Fragmented Nuclei (%): 11%
  Population Healthy Nuclei (%): 75%
  Population Hoechst High Intensity Objects (%): 10%
  Population Mitochondria Different-Phenotype (%): 66%
  Population Mitotic Cells (%): 47%
  Population Normal (%): 89%
  Population Pyknosed Nuclei (%): 12%
  Population Tubulin-Different-Phenotype (%): 32%
  Total Cell Count: 303
[5]
  Population Apoptotic (%): 22%
  Population Fragmented Nuclei (%): 8%
  Population Healthy Nuclei (%): 81%
  Population Hoechst High Intensity Objects (%): 3%
  Population Membrane Permeable-Phenotype (%): 1%
  Population Mitochondria Different-Phenotype (%): 18%
  Population Mitotic Cells (%): 77%
  Population Normal (%): 96%
  Population Pyknosed Nuclei (%): 10%
  Population Tubulin-Different-Phenotype (%): 18%
  Total Cell Count: 637
[6]
  Population Apoptotic (%): 43%
  Population Fragmented Nuclei (%): 7%
  Population Healthy Nuclei (%): 82%
  Population Hoechst High Intensity Objects (%): 4%
  Population Membrane Permeable-Phenotype (%): 0%
  Population Mitochondria Different-Phenotype (%): 37%
  Population Mitotic Cells (%): 56%
  Population Normal (%): 95%
  Population Tubulin-Different-Phenotype (%): 14%
  Total Cell Count: 457
[7]
  Population Apoptotic (%): 33%
  Population Fragmented Nuclei (%): 8%
  Population Healthy Nuclei (%): 80%
  Population Hoechst High Intensity Objects (%): 5%
  Population Membrane Permeable-Phenotype (%): 0%
  Population Mitochondria Different-Phenotype (%): 31%
  Population Mitotic Cells (%): 66%
  Population Normal (%): 94%
  Population Pyknosed Nuclei (%): 10%
  Population Tubulin-Different-Phenotype (%): 20%
  Total Cell Count: 499
[8]
  Population Apoptotic (%): 50%
  Population Fragmented Nuclei (%): 9%
  Population Healthy Nuclei (%): 81%
  Population Hoechst High Intensity Objects (%): 11%
  Population Mitochondria Different-Phenotype (%): 44%
  Population Mitotic Cells (%): 50%
  Population Normal (%): 88%
  Population Pyknosed Nuclei (%): 8%
  Total Cell Count: 334
[9]
  Population Apoptotic (%): 16%
  Population Fragmented Nuclei (%): 13%
  Population Healthy Nuclei (%): 79%
  Population Hoechst High Intensity Objects (%): 1%
  Population Membrane Permeable-Phenotype (%): 2%
  Population Mitochondria Different-Phenotype (%): 12%
  Population Mitotic Cells (%): 83%
  Population Normal (%): 98%
  Population Pyknosed Nuclei (%): 7%
  Population Tubulin-Different-Phenotype (%): 12%
  Total Cell Count: 1065
[10]
  Population Apoptotic (%): 20%
  Population Fragmented Nuclei (%): 11%
  Population Healthy Nuclei (%): 82%
  Population Hoechst High Intensity Objects (%): 2%
  Population Membrane Permeable-Phenotype (%): 0%
  Population Mitochondria Different-Phenotype (%): 16%
  Population Mitotic Cells (%): 79%
  Population Normal (%): 97%
  Population Pyknosed Nuclei (%): 6%
  Population Tubulin-Different-Phenotype (%): 10%
  Total Cell Count: 713
[11]
  Population Apoptotic (%): 29%
  Population Fragmented Nuclei (%): 14%
  Population Healthy Nuclei (%): 78%
  Population Hoechst High Intensity Objects (%): 4%
  Population Membrane Permeable-Phenotype (%): 0%
  Population Mitochondria Different-Phenotype (%): 24%
  Population Mitotic Cells (%): 70%
  Population Normal (%): 95%
  Population Pyknosed Nuclei (%): 7%
  Population Tubulin-Different-Phenotype (%): 14%
  Total Cell Count: 794
[12]
  Population Apoptotic (%): 45%
  Population Healthy Nuclei (%): 77%
  Population Hoechst High Intensity Objects (%): 7%
  Population Membrane Permeable-Phenotype (%): 1%
  Population Mitochondria Different-Phenotype (%): 22%
  Population Mitotic Cells (%): 55%
  Population Normal (%): 92%
  Population Pyknosed Nuclei (%): 8%
  Population Tubulin-Different-Phenotype (%): 17%
  Total Cell Count: 491
